ARFGAP1 inhibitor = inhibitors of rat ARFGAP1 GAP activity, primary screen, biochemical, fluorescence polarization, GDP tracer; AID 651572, 2012; Arfgap1-stimulated ARF1 GTP hydrolysis, GDP FP detection; ADP-ribosylation factor GTPase-activating protein 1 (Rattus norvegicus), Q62848; actives 0.26% (n = 360,000); inhibition, % at 16.5 µM;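 active means inhibition above a per-plate limit, mean inhibition of low control wells plus 3 SD, cut at about 25% in these data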;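 further: 0% = DMSO wells with enzyme and 100% = wells lacking Arfgap1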
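System: truncated rat Arfgap1 GAP domain / Benchmarks: high control wells lacking Arfgap1, low control full reaction with DMSO / Times: compound-enzyme preincubation 20 min, reaction 120 min, detection 60 min, 25 °C / Repeats: one replicate per compound / Also added: human ARF1(Δ1-17)-GTP substrate / Measured by: Tracer-displacement fluorescence polarization with EDTA stop, 620/688 nm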
ASAP1 inh = inhibitors of human ASAP1 ArfGAP activity, primary screen, biochemical, fluorescence polarization; Arf-GAP with SH3 domain, ANK repeat and PH domain-containing protein 1 (Homo sapiens), …; ASAP1-stimulated ARF1 GTP hydrolysis, GDP FP detection; inhibition, % at 16.5 µM; actives 0.19% (n = 360,000); in the data active means inhibition above about 25%;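 further: 0% = vehicle with enzyme and substrate and 100% = no enzyme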
MBD2 inh = inhibitors of MBD2 binding to methylated DNA, primary screen, biochemical, TR-FRET, DNA-binding domain, human; Methyl-CpG-binding domain protein 2 (Homo sapiens), Q9UBB5; MBD2 binding to methylated oligonucleotide; inhibition, % at 4.4 µM; actives 0.31% (n = 370,000); AID 686964, 2013; in the data active means inhibition above about 13%
Target sequence (Q9UBB5 whole entry, looked up, the tested form may be a part): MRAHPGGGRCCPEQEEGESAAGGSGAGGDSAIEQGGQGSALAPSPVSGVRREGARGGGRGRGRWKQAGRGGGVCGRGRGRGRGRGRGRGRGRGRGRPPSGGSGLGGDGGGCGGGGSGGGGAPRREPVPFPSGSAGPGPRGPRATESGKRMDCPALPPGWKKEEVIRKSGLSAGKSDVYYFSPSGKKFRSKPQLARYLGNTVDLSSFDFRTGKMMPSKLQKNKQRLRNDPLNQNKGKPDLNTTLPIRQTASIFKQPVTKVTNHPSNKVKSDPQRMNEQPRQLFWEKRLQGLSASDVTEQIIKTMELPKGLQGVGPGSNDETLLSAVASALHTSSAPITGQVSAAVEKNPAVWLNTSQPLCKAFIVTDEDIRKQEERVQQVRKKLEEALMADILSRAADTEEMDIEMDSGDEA
LEDGF integ inh = blockers of LEDGF/p75-dependent integrase strand transfer – biochemical, TR-FRET, high throughput, primary screen; HIV-1 integrase (with human LEDGF/p75); TR-FRET IN-LEDGF/p75 DNA integration, Eu/Cy5; actives 0.64% (n = 370,000); inhibition, % at 3.7 µM; AID 743269, 2014;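 active means inhibition above the screen-wide mean plus 3 SD, cut at about 13% in these data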;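 further: signal is the Cy5 over europium emission ratio at 671 and 618 nm; 0% = plate median of compound wells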
UHRF1 MBD2 ctr = UHRF1 methylated DNA binding inhibitors, primary screen, counter-screen for MBD2 inhibitor project, biochemical, TR-FRET, human UHRF1, single concentration | AID 687016, 2013 | UHRF1 binding to methylated oligo | actives 0.75% (n = 370,000) | inhibition, % at 4.4 µM;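 further: UHRF1 SRA domain binding a hemimethylated CpG hairpin DNA probe; 0% = median of test compound wells and 100% = reference inhibitor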
TDP2 inh = human TDP2 enzyme inhibitors, primary screen, biochemical, epi absorbance, recombinant enzyme; Tyrosyl-DNA phosphodiesterase 2 (Homo sapiens), O95551; T5PNP hydrolysis, p-nitrophenol absorbance 415 nm; inhibition, % at 12.8 µM; actives 0.34% (n = 370,000); AID 720702, 2013;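 active means inhibition above the mean of all tested compounds plus 3 SD, set per campaign, cut at about 25% in these data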;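 further: 0% = DMSO with enzyme and 100% = buffer with substrate but no TDP2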
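Read-out basis: percent inhibition. System: recombinant human TDP2. Buffer or medium: Mg2+-containing Tris-HCl buffer, pH 7.5. Repeats: single replicate. Timing: reaction 2 h, 37 °C. Benchmarks: high control without enzyme, low control DMSO plus TDP2. Probe or stimulus: 5 mM T5PNP. Doses: 12.8 µM only. Measured by: epi absorbance of p-nitrophenol freed from T5PNP by hydrolysis.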
UHRF1 ctr MBD2 = UHRF1 methylated DNA binding inhibitors, counter-screen for MBD2 inhibitor project, biochemical, TR-FRET, human UHRF1. shares compounds with MBD2 inh. UHRF1 binding to methylated oligonucleotide. inhibition, % at 4.4 µM. actives 25% (n = 1,000). AID 720530, 2013;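 further: UHRF1 SRA domain binding a labeled hemimethylated CpG hairpin DNA; 0% = vehicle only and 100% = reference inhibitor with vehicle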
MBD2 DBD conf = inhibitors of MBD2 binding to methylated DNA, confirmation, biochemical, TR-FRET, DNA-binding domain, human; shares compounds with MBD2 inh; TR-FRET MBD2-DBD binding to methylated oligonucleotide; inhibition, % at 4.4 µM; actives 26% (n = 1,000); AID 720531, 2013; in the data active means inhibition above about 14%
* = called active by the depositor; · = no result given. Shown are actives, neighbours in structure and some others; about 2% of the full set was active somewhere. Unless noted, no stated cut-off is given here; in the data, active means inhibition above about 21%; inactive means the rest.

SMILES	ARFGAP1 inhibitor	ASAP1 inh	MBD2 inh	LEDGF integ inh	UHRF1 MBD2 ctr	TDP2 inh	UHRF1 ctr MBD2	MBD2 DBD conf
COc1ccc(CC(=O)Nc2ccc(OC)c(NC(=O)c3ccco3)c2)cc1	-7	6	15*	2	20	6	3	6
COc1ccc(N2CCN(C(=O)c3ccc(CS(=O)c4cccc(C)c4)o3)CC2)cc1 (centres undefined)	11	-8	14*	-1	23*	-6	5	4
O=C(NC(=S)Nc1nc(-c2ccc(Br)cc2)cs1)c1cccnc1	0	13	16*	2	-3	3	6	1
CCCc1cc(=O)[nH]c2nnc(SCC(=O)Nc3cccc(NC(C)=O)c3)n12	6	-6	16*	-1	1	-2	5	6
CCN(CC)C(=O)CNc1nnnn1-c1ccccc1	·	·	2	2	-2	-7	·	·
COc1ccc(OCc2nn3c(-c4ccccn4)nnc3s2)cc1	0	0	22*	3	0	10	5	3
CCCN1CCN(C(=O)Cn2ncc3c([nH]c4ccc(C)cc43)c2=O)CC1	15	-7	3	1	-3	-2	·	·
NC(=O)C1=C(N)c2ccccc2C1c1ccccc1 (centres undefined)	14	5	32*	-5	1	-5	2	1
COc1cc(NC(=O)C2CCCO2)c(OC)cc1NC(=O)c1ccccc1 (centres undefined)	5	9	19*	-3	-2	-5	6	1
CC(C)[C@H]1C=C(C(=O)O)O[C@@H](OCc2ccc(CO)cc2)C1	2	7	0	1	-3	-2	·	·
COc1ccccc1CNC(=O)C[C@H]1CC[C@H]2[C@H](COc3ccc(NS(=O)(=O)c4ccc(C)cc4)cc3C(=O)N2C)O1	·	·	18*	-1	1	7	5	6
CCCc1nc2ccc(Cl)cn2c1Cc1ccccc1	12	-4	18*	-1	23*	-1	10	5
CC1=NN(C(N)=S)C(=O)C1N=Nc1ccc(C)cc1C (centres undefined)	4	-11	-15	-1	-28	-3	·	·
COc1ccccc1NS(=O)(=O)c1cccc(NC(=O)Nc2ccccc2)c1	8	6	-1	0	-3	2	·	·
CN(CC(=O)Nc1ccccc1Cl)C(=O)c1cccc(-n2cccc2)c1	-11	9	1	2	-1	11	·	·
Cc1cnc(NC(=O)c2cc(-c3ccccc3)nn2-c2ccccc2)s1	15	-18	25*	-3	-1	-1	5	3
COc1ccc(C(=O)NCCN(C)C)c2nc3ccccc3cc12	-11	-5	36*	0	-2	3	16	70*
O=C(/C=C/c1ccco1)Nc1ccc(S(=O)(=O)N2CCOCC2)cc1	3	-5	0	0	-2	-2	·	·
O=C(CSc1cn[nH]n1)Nc1cccc(C(=O)O)c1	-4	-8	15*	0	0	4	1	6
